This is an account of results in ChEMBL document CHEMBL1629439, “High-throughput identification of antibacterials against methicillin-resistant Staphylococcus aureus (MRSA) and the transglycosylase” (Bioorg Med Chem, 2010).

The structures appear in SMILES notation. Converted amounts (≈) assume the structure as drawn.

The subject of experiment [1] is Staphylococcus aureus. Nature of the experiment: Antimicrobial activity against Staphylococcus aureus ATCC 29213 after 18 to 24 hrs by alamar blue assay. A general note: The colour change of resazurin is a common sign of viable cells or microbes.
For experiment [2], the system named is Stenotrophomonas maltophilia. Kind of experiment: Antimicrobial activity against Stenotrophomonas maltophilia ATCC 13637 after 18 to 24 hrs by alamar blue assay. In kind it is functional. The settings on record: Stenotrophomonas maltophilia, ATCC 13637; read-out: MIC. Put shortly:
(§1)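 Broth microdilution per NCCLS in Mueller-Hinton broth, 8-point twofold dilutions, 384-well format. Exponential-phase cells at 5 × 10^5 cells/ml incubated with compound 18–24 h at 37 °C, then 20% Alamar blue added and fluorescence read. MIC90 taken as the lowest concentration preventing at least 90% bacterial growth.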

For experiment [3], the system named is Staphylococcus aureus. Kind of experiment: Antimicrobial activity against methicillin-resistant Staphylococcus aureus isolate NTUH4722 after 18 to 24 hrs by alamar blue assay. In kind it is functional. Put shortly: (§2)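 Broth microdilution per NCCLS standard, Mueller-Hinton broth, 8-point twofold dilutions; exponentially growing cells at 5 10^5 cells/ml with compound, 18–24 h at 37 C; 20% Alamar blue added, fluorescence read; MIC90 taken as lowest concentration preventing at least 90% growth.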

The subject of the next experiment is Escherichia coli. Kind of experiment: Antimicrobial activity against Escherichia coli ATCC […] after 18 to 24 hrs by alamar blue assay. It is filed as functional. The settings on record: Escherichia coli; read-out: MIC. Put shortly:
as §1

Experiment [4] relates to Mycolicibacterium smegmatis. Nature of the experiment: Antimicrobial activity against Mycobacterium smegmatis BCRC 11565 after 18 to 24 hrs by alamar blue assay. As to conditions: Mycolicibacterium smegmatis, BCRC 11565; read-out: MIC. It is filed as functional. In outline: as §1
For a further experiment, the system named is Serratia marcescens. Nature of the experiment: Antimicrobial activity against Serratia marcescens ATCC 14756 after 18 to 24 hrs by alamar blue assay. It is filed as functional. The settings on record: Serratia marcescens, ATCC 14756; read-out: MIC. In outline: as §1
In experiment [5] the test system is Staphylococcus aureus. Kind of experiment: Antimicrobial activity against oxacillin- and methicillin-resistant Staphylococcus aureus isolate Sa-OXA-R2 after 18 to 24 hrs by alamar blue assay. It is filed as functional. Put shortly:
as §2

In the next experiment the test system is Acinetobacter baumannii. Kind of experiment: Antimicrobial activity against Acinetobacter baumannii ATCC 49139 after 18 to 24 hrs by alamar blue assay. It is filed as functional. As to conditions: Acinetobacter baumannii, ATCC 49139; read-out: MIC. Put shortly:
as §1

In a further experiment the test system is Pseudomonas aeruginosa. Nature of the experiment: Antimicrobial activity against Pseudomonas aeruginosa ATCC 25619 after 18 to 24 hrs by alamar blue assay. It is filed as functional. The settings on record: Pseudomonas aeruginosa, ATCC 25619; read-out: MIC. Put shortly:
as §1

A further experiment deals with Bacillus subtilis. Kind of experiment: Antimicrobial activity against Bacillus subtilis ATCC 23857 after 18 to 24 hrs by alamar blue assay. It is filed as functional. In outline:
as §1

Experiment [6] relates to Staphylococcus aureus. Kind of experiment: Antimicrobial activity against methicillin-resistant Staphylococcus aureus ATCC 33592 after 18 to 24 hrs by alamar blue assay. It is filed as functional. As to conditions: Staphylococcus aureus, ATCC 33592; read-out: MIC. Put shortly: as §2

The term MIC denotes the smallest concentration in the dilution series that meets the test's criterion for growth inhibition. As to `CCc1ccccc1NS(=O)(=O)c1ccc2c(c1)NC(=O)C(C)S2` (centres undefined), the MIC against Staphylococcus aureus [1] is 0.5 µg/mL (≈ 1.38 µM); in experiment [2], > 256 µg/mL; in the experiment with Staphylococcus aureus [3] it was 32 µg/mL (≈ 88.3 µM); with Escherichia coli it was > 256 µg/mL; in experiment [4] it was > 64 µg/mL; in the experiment on Serratia marcescens it was > 256 µg/mL. The MIC was 1 µg/mL (≈ 2.76 µM) in the experiment on Staphylococcus aureus [5]; > 256 µg/mL with Acinetobacter baumannii; > 256 µg/mL in the experiment on Pseudomonas aeruginosa; < 0.03 µg/mL in the experiment on Bacillus subtilis; 1 µg/mL (≈ 2.76 µM) in the experiment with Staphylococcus aureus [6].

For `COC(=O)c1ccccc1NC(=O)c1ccc([N+](=O)[O-])o1`, the MIC in the experiment on Staphylococcus aureus [1] amounted to 8 µg/mL (≈ 27.6 µM); in experiment [2] it was 32 µg/mL (≈ 110 µM); in the experiment on Staphylococcus aureus [3], 4 µg/mL (≈ 13.8 µM); in the experiment with Escherichia coli, 256 µg/mL (≈ 882 µM); in experiment [4], 0.5 µg/mL (≈ 1.72 µM); in the experiment on Serratia marcescens it was 32 µg/mL (≈ 110 µM). Also, the MIC in the experiment with Staphylococcus aureus [5] is 2 µg/mL (≈ 6.89 µM); in the experiment on Acinetobacter baumannii, 12 µg/mL (≈ 41.3 µM); in the experiment on Pseudomonas aeruginosa it was 128 µg/mL (≈ 441 µM); in the experiment with Bacillus subtilis, 0.06 µg/mL (≈ 0.207 µM); with Staphylococcus aureus [6], 0.5 µg/mL (≈ 1.72 µM).

Take `O=C(Nc1nnc(-c2ccc(Cl)cc2)o1)c1cccc(C(F)(F)F)c1`: the MIC was 1 µg/mL (≈ 2.72 µM) with Staphylococcus aureus [1]; > 256 µg/mL in [2]; 0.125 µg/mL (≈ 0.34 µM) in the experiment with Staphylococcus aureus [3]; > 256 µg/mL with Escherichia coli; 0.5 µg/mL (≈ 1.36 µM) in experiment [4]; > 256 µg/mL in the experiment on Serratia marcescens. For the same molecule, the minimum inhibitory concentration (MIC) with Staphylococcus aureus [5] is 0.125 µg/mL (≈ 0.34 µM); with Acinetobacter baumannii, > 256 µg/mL; in the experiment with Pseudomonas aeruginosa, > 256 µg/mL; in the experiment on Bacillus subtilis, 0.5 µg/mL (≈ 1.36 µM); in the experiment on Staphylococcus aureus [6] it was 0.5 µg/mL (≈ 1.36 µM).

Take `CCc1ccccc1NS(=O)(=O)c1ccc2c(c1)NC(C)CC(=O)S2` (centres undefined): the MIC against Staphylococcus aureus [1] was 2 µg/mL (≈ 5.31 µM); in experiment [2] it was > 256 µg/mL; against Staphylococcus aureus [3], 4 µg/mL (≈ 10.6 µM); in the experiment on Escherichia coli, > 256 µg/mL; in experiment [4] it was > 64 µg/mL; in the experiment on Serratia marcescens it was > 256 µg/mL. Also, the MIC against Staphylococcus aureus [5] is > 64 µg/mL; in the experiment with Acinetobacter baumannii, > 256 µg/mL; in the experiment with Pseudomonas aeruginosa, > 256 µg/mL; against Bacillus subtilis, < 0.03 µg/mL; with Staphylococcus aureus [6] it was 8 µg/mL (≈ 21.2 µM).

For the molecule `Cc1c(CC(=O)N2CCC[C@H]2C(=O)O)c(=O)oc2c(C)c3occ(-c4ccc(Cl)cc4)c3cc12`, the MIC with Staphylococcus aureus [1] was 0.3 µg/mL (≈ 0.625 µM); in [2], > 256 µg/mL; in the experiment on Staphylococcus aureus [3], 0.3 µg/mL (≈ 0.625 µM); in the experiment on Escherichia coli, > 256 µg/mL; in experiment [4], 1 µg/mL (≈ 2.08 µM); in the experiment with Serratia marcescens, > 256 µg/mL. Further, the MIC in the experiment on Staphylococcus aureus [5] was 0.6 µg/mL (≈ 1.25 µM); in the experiment on Acinetobacter baumannii it was > 256 µg/mL; in the experiment on Pseudomonas aeruginosa it was > 256 µg/mL; against Bacillus subtilis, > 64 µg/mL; with Staphylococcus aureus [6], 0.3 µg/mL (≈ 0.625 µM).

As for `O=C(Nc1cccc2c1C(=O)NC2=O)c1ccc([N+](=O)[O-])o1`, the MIC against Staphylococcus aureus [1] was determined as 4 µg/mL (≈ 13.3 µM); in [2], 32 µg/mL (≈ 106 µM); in the experiment with Staphylococcus aureus [3] it was 2 µg/mL (≈ 6.64 µM); with Escherichia coli, 256 µg/mL (≈ 850 µM); in experiment [4], 0.5 µg/mL (≈ 1.66 µM); in the experiment on Serratia marcescens, 32 µg/mL (≈ 106 µM). Also, the MIC was 2 µg/mL (≈ 6.64 µM) against Staphylococcus aureus [5]; 12 µg/mL (≈ 39.8 µM) in the experiment on Acinetobacter baumannii; 128 µg/mL (≈ 425 µM) with Pseudomonas aeruginosa; 0.06 µg/mL (≈ 0.199 µM) against Bacillus subtilis; 1 µg/mL (≈ 3.32 µM) in the experiment on Staphylococcus aureus [6].

As to `CCCc1cc(O)nc(N2NC(C)=CC2NC(=O)c2ccccc2F)n1` (centres undefined), the MIC was 2 µg/mL (≈ 5.6 µM) against Staphylococcus aureus [1]; > 256 µg/mL in experiment [2]; 1 µg/mL (≈ 2.8 µM) against Staphylococcus aureus [3]; > 256 µg/mL in the experiment on Escherichia coli; 0.25 µg/mL (≈ 0.7 µM) in experiment [4]; > 256 µg/mL in the experiment with Serratia marcescens. For the same molecule, the minimal inhibitory concentration (MIC) with Staphylococcus aureus [5] is 1 µg/mL (≈ 2.8 µM); in the experiment with Acinetobacter baumannii it was > 256 µg/mL; with Pseudomonas aeruginosa, > 256 µg/mL; against Bacillus subtilis it was 0.25 µg/mL (≈ 0.7 µM); with Staphylococcus aureus [6], 0.5 µg/mL (≈ 1.4 µM).

Turning to `O=C(Nc1cc(Cl)c(Cl)c(Cl)c1)c1cc(Cl)cc(Cl)c1O`, the MIC against Staphylococcus aureus [1] is 0.125 µg/mL (≈ 0.324 µM); in experiment [2] it was 16 µg/mL (≈ 41.5 µM); in the experiment on Staphylococcus aureus [3], 1 µg/mL (≈ 2.59 µM); with Escherichia coli, 8 µg/mL (≈ 20.8 µM); in [4], 0.5 µg/mL (≈ 1.3 µM); with Serratia marcescens, 16 µg/mL (≈ 41.5 µM). Moreover, the MIC in the experiment on Staphylococcus aureus [5] is 0.125 µg/mL (≈ 0.324 µM); with Acinetobacter baumannii, 16 µg/mL (≈ 41.5 µM); in the experiment with Pseudomonas aeruginosa, 16 µg/mL (≈ 41.5 µM); against Bacillus subtilis, < 0.03 µg/mL; with Staphylococcus aureus [6] it was 0.5 µg/mL (≈ 1.3 µM).

For the molecule `CCCc1cc(O)nc(N2NC(C)=CC2NC(=O)c2ccccc2)n1` (centres undefined), the minimal inhibitory concentration (MIC) against Staphylococcus aureus [1] was 2 µg/mL (≈ 5.89 µM); in [2] it was > 256 µg/mL; in the experiment on Staphylococcus aureus [3], 8 µg/mL (≈ 23.6 µM); in the experiment on Escherichia coli, > 256 µg/mL; in experiment [4], 0.25 µg/mL (≈ 0.737 µM); in the experiment with Serratia marcescens it was > 256 µg/mL. The MIC is 8 µg/mL (≈ 23.6 µM) in the experiment on Staphylococcus aureus [5]; > 256 µg/mL in the experiment with Acinetobacter baumannii; > 256 µg/mL with Pseudomonas aeruginosa; 0.25 µg/mL (≈ 0.737 µM) in the experiment with Bacillus subtilis; 8 µg/mL (≈ 23.6 µM) in the experiment on Staphylococcus aureus [6].
